Laboratory results as given in ChEMBL document CHEMBL1130424, “Stabilized analogs of thymopentin. 1. 4,5-Ketomethylene pseudopeptides” (J Med Chem, 1997).

How the values were obtained:
CCRF-CEM [1] = test: Efficacy was measured as the percentage binding to CEM cells.; format: functional, Homo sapiens
How it was run: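 CEM T-cells, subcultured in RPMI-1640 with 20% serum and stored frozen, were set at 5×10^6 cells/0.1 mL binding buffer (RPMI-1640 with bacitracin). Unlabeled competitor was added at 10^-6–10^-3 M, then [3H]thymopentin (37 Ci/mmol, 548 000 cpm). Incubation was 25 °C for 30 min, followed by two ice-cold washes and scintillation counting. Values are means of replicates at 10^-4 and 10^-3 M.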

CCRF-CEM [2] = test: Binding was measured using [3H]thymopentin was compared to the CEM cell binding assay.; format: functional, Homo sapiens; design: unit not given here
[3] = Half life by HPLC methods that permitted quantitative resolution of the decrease of TP-5 and the appearance of degradation products by absorbance, heparinized mouse serum.; format: ADME
How it was run: (§1)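 Mouse serum was prepared from whole blood with heparin sodium or EDTA as anticoagulant. Compounds were incubated for variable times, and incubation was ended by TFA to 10% (v/v) final, then 1 h at 0 °C and protein removal by centrifugation. Half-life came from HPLC absorbance following disappearance of parent and appearance of degradation products.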

[4] = Half life by HPLC methods that permitted quantitative resolution of the decrease of TP-5 and the appearance of degradation products by absorbance, human heparinized serum; format: ADME, cell-free
[5] = Half life by HPLC methods that permitted quantitative resolution of the decrease of TP-5 and the appearance of degradation products by absorbance in EDTA-treated mouse serum; format: ADME, organism-based; how it was run: as §1
[6] = Half life by HPLC methods that permitted quantitative resolution of the decrease of TP-5 and the appearance of degradation products by absorbance in heparinized mouse serum.; format: ADME; how it was run: as §1
[7] = Half life by HPLC methods that permitted quantitative resolution of the decrease of TP-5 and the appearance of degradation products by absorbance in human heparinized serum; format: ADME
[8] = Half life by HPLC methods that permitted quantitative resolution of the decrease of TP-5 and the appearance of degradation products by absorbance, heparinized mouse serum; Not degraded; format: ADME; how it was run: as §1
[9] = Half life by HPLC methods that permitted quantitative resolution of the decrease of TP-5 and the appearance of degradation products by absorbance, human heparinized serum; Not degraded; format: ADME
[10] = Half life by HPLC methods that permitted quantitative resolution of the decrease of TP-5 and the appearance of degradation products by absorbance in heparinized mouse serum; Not degraded; format: ADME; how it was run: as §1
[11] = Half life by HPLC methods that permitted quantitative resolution of the decrease of TP-5 and the appearance of degradation products by absorbance in human heparinized serum; Not degraded; format: ADME
[12] = Half life by HPLC methods that permitted quantitative resolution of the decrease of TP-5 and the appearance of degradation products by absorbance in heparinized mouse serum; format: functional, cell-free; how it was run: as §1

| SMILES | Efficacy (CCRF-CEM [1]) | Binding (CCRF-CEM [2]) | also measured |
| --- | --- | --- | --- |
| CC(C)[C@H](NC(=O)[C@H](CC(=O)O)NC(=O)[C@H](CCCCN)NC(=O)[C@@H](N)CCCN=C(N)N)C(=O)C[C@H](Cc1ccccc1)C(=O)O (stereo in doubt; 1a-B) | 73 | 1673 | – |
| CCCC[C@H](NC(=O)[C@@H](N)CCCN=C(N)N)C(=O)N[C@@H](CC(=O)O)C(=O)N[C@H](C(=O)C[C@H](C(=O)O)C(C)C)C(C)C (stereo in doubt; 1h-A) | 77 | 1600 | T1/2 [3]: 1.2 min; half-life [4]: 2.4 min |
| CCCC[C@H](NC(=O)[C@@H](N)CCCN=C(N)N)C(=O)N[C@@H](CC(=O)O)C(=O)N[C@H](C(=O)C[C@H](Cc1ccccc1)C(=O)O)C(C)C (stereo in doubt; 1c-A) | 95 | 1254 | half-life [5]: 21.1 min; half-life [6]: 5.5 min; half-life [7]: 1.9 min |
| CCCC[C@H](NC(=O)[C@@H](N)CCCN=C(N)N)C(=O)N[C@@H](CC(=O)O)C(=O)N[C@@H](C(C)C)C(O)C[C@H](Cc1ccccc1)C(=O)O (stereo partly specified) | 35 | 2400 | – |
| CC(C)[C@H](NC(=O)[C@H](CC(=O)O)NC(=O)[C@H](C)NC(=O)[C@@H](N)CCCN=C(N)N)C(=O)C[C@H](Cc1ccccc1)C(=O)O | 67 | 1780 | – |
| CCCC[C@H](NC(=O)[C@@H](N)CCCN=C(N)N)C(=O)N[C@@H](CC(=O)O)C(=O)N[C@H](C(=O)C[C@H](Cc1ccccc1)C(=O)O)C(C)C (stereo in doubt; 1c-B) | 84 | 1453 | – |
| CC(C)[C@H](NC(=O)[C@H](CC(=O)O)NC(=O)[C@@H]1CCCN1C(=O)[C@@H](N)CCCN=C(N)N)C(=O)C[C@H](Cc1ccccc1)C(=O)O (stereo in doubt; 1b-A) | 64 | 1843 | half-life [5]: 17 min; half-life [6]: 4.5 min; half-life [7]: 6 min |
| CCCC[C@H](NC(=O)[C@@H](N)CCCN=C(N)N)C(=O)N[C@@H](CC(=O)O)C(=O)N[C@@H](C(C)C)C1CC(Cc2ccccc2)C(=O)O1 (stereo partly specified) | 16 | 2771 | – |
| CCCC[C@H](NC(=O)[C@@H](N)CCCN=C(N)N)C(=O)N[C@@H](CC(=O)O)C(=O)N[C@@H](C)C(=O)C[C@H](Cc1ccccc1)C(=O)O (stereo in doubt; 1g-A) | 73 | 1677 | half-life [5]: 20 min |
| CCCC[C@H](NC(=O)[C@@H](N)CCCN=C(N)N)C(=O)N[C@@H](CC(=O)O)C(=O)N[C@H](C(=O)C[C@H](C(=O)O)C(C)C)C(C)C (stereo in doubt; 1h-B) | 71 | 1713 | T1/2 [3]: 2.6 min |
| CC(C)[C@H](NC(=O)[C@H](CC(=O)O)NC(=O)[C@@H]1CCCN1C(=O)[C@@H](N)CCCN=C(N)N)C(=O)C[C@H](Cc1ccccc1)C(=O)O (stereo in doubt; 1b-B) | 56 | 2000 | – |
| CC(C)C[C@H](NC(=O)[C@@H](N)CCCN=C(N)N)C(=O)N[C@@H](CC(=O)O)C(=O)N[C@H](C(=O)C[C@H](Cc1ccccc1)C(=O)O)C(C)C | 65 | 1851 | – |
| CCCC[C@H](NC(=O)[C@@H](N)CCCN=C(N)N)C(=O)N[C@@H](CC(=O)O)C(=O)N[C@@H](C)C(=O)C[C@H](Cc1ccccc1)C(=O)O (stereo in doubt; 1g-B) | 71 | 1715 | – |
| CC(C)[C@H](NC(=O)[C@H](CC(=O)O)NC(=O)[C@H](CCCCN)NC(=O)[C@@H](N)CCCN=C(N)N)C(=O)C[C@H](Cc1ccccc1)C(=O)O (stereo in doubt; 1a -A) [listing 1 of 2 here] | 70 | 1735 | half-life [5]: 4.9 min; half-life [7]: 2 min |
| CCCC[C@@H](C(=O)N[C@@H](CC(=O)O)C(=O)N[C@H](C(=O)C[C@H](C(=O)O)C(C)C)C(C)C)N(C)C(=O)[C@@H](N)CCCN=C(N)N | 37 | 2356 | T1/2 [8]: Not degraded; T1/2 [9]: Not degraded |
| CC(C)[C@H](NC(=O)[C@H](CC(=O)O)NC(=O)[C@H](CCCCN)NC(=O)[C@@H](N)CCCN=C(N)N)C(=O)C[C@H](Cc1ccccc1)C(=O)O (stereo in doubt; 1f-A) | 54 | 2044 | – |
| CCCC[C@@H](C(=O)N[C@@H](CC(=O)O)C(=O)N[C@H](C(=O)C[C@H](Cc1ccccc1)C(=O)O)C(C)C)N(C)C(=O)[C@@H](N)CCCN=C(N)N | 37 | 2356 | T1/2 [10]: Not degraded; T1/2 [11]: Not degraded |
| CC(C)[C@H](NC(=O)[C@H](CC(=O)O)NC(=O)[C@H](CCCCN)NC(=O)[C@@H](N)CCCN=C(N)N)C(=O)C[C@H](Cc1ccccc1)C(=O)O (stereo in doubt; 1a -A) [listing 2 of 2 here] | – | – | T1/2 [12]: 2 min |
